Most compounds without a hit are left out; they make up all but 3.3% or so of the library.
PMI act satM6P: activators of human phosphomannose isomerase at near-saturating mannose 6-phosphate. P34949. coupled PMI enzyme assay, resazurin fluorescence, 20 min; stronger effect = higher value; 1 = untreated enzyme, 0 = substrate-free blank. hit rate 0.34% among 190,000. activation factor at 20 µM;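 active = activation factor of 2 or more at 20 µM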
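Material: human phosphomannose isomerase with PGI, G6PDH, diaphorase coupling enzymes. Quantity: 15 ng/mL PMI. Medium: HEPES pH 7.4 buffer with MgCl2 and Tween-20. Reagent: Near-saturating mannose-6-phosphate, 1.0 mM. Compound: 20 µM single dose. Times: enzyme reaction with compound 20 min at room temperature. Detection: resorufin fluorescence at Ex 544/Em 590 nm.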
ABCB1 block: human ABCB1 inhibition, ABCG2 as counter-screen; CCRF-Adr cells, JC-1 efflux, flow cytometry; AID 1326; hit rate 0.067% among 190,000; P08183; inhibition, % at 6.6 µM; in the data active = inhibition above about 40%;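 also: 0% = vehicle and 100% = reference inhibitor; higher value means more JC-1 retained so stronger ABCB1 efflux block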
ROMK mod: human ROMK K+ channel modulation, primary screen; P48048; Tet-inducible ROMK, thallium flux fluorescence; actives lie on both sides; B-score at 10 µM; hit rate 2% among 130,000; AID 1918;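 active = signal ratio slope over the read window, or its plate-corrected B-score, at least 3 SD from the plate mean, either direction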;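 also: B-score of the F/F0 ratio slope over 7 to 12 s after thallium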
ABCG2 block: human ABCG2 inhibition, ABCB1 as counter-screen | Q9UNQ0 | IgMXP3 cells, JC-1 efflux, flow cytometry | inhibition, % at 6.6 µM | hit rate 0.1% among 190,000;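 active = inhibition above 80%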;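 also: 0% = DMSO and 100% = nicardipine control wells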
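material = IgMXP3 (ABCG2) plus far-red-tagged CCRF-Adr (ABCB1) cells | amount = 3 million cells/mL, equal mix of both lines | also added = JC-1 transporter substrate | dosing = one concentration, 6.6 µM final | schedule = 10 min at 25 °C | measured by = flow cytometric JC-1 green MFI at 530 nm | read-out basis = percent efflux inhibition, scaled nicardipine 100% to DMSO 0%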
PMI act: activators of human phosphomannose isomerase; P34949; purified human PMI, coupled resazurin fluorescence, 20 min; stronger effect = higher value; 1 = vehicle control, 0 substrate-free wells; activation factor at 20 µM; hit rate 0.005% among 190,000; AID 1214;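 active = activation factor of 2 or more at 20 µM, relative to plate controls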
KCC2 mod: modulators of human KCC2 chloride dependent transport; Q9H2X9; KCC2 cells, thallium flux FluoZin-2 fluorescence; B-score of Tl+ flux slope (higher = more flux/activation; lower = inhibition) at 10 µM; hit rate 2.2% among 190,000;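 active = thallium flux slope and its plate-corrected score both differing from the plate sample mean at a set confidence after two filtering rounds, in either direction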;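 also: slope of fluorescence scaled to starting intensity during 10 to 20 s after thallium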
KCC2 secondary: confirmation of human KCC2 transport modulators. shares compounds with KCC2 mod. HEK293-KCC2, thallium flux, FluoZin2 fluorescence; stronger effect = higher value. normalised thallium flux (F/F0 slope) at 10 µM. hit rate 15% among 3,700. AID 1713;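 active = thallium flux slope above the same plate's solvent-only control mean plus 3 SD; inconclusive = the two replicate wells disagree; inactive = no significant difference from solvent-only control wells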
KCC2 bumet counter: thallium flux persisting under bumetanide in KCC2 cells, counter-screen secondary assay | hit rate 49% among 3,700 | normalized thallium flux at 10 µM | shares compounds with KCC2 mod | HEK293-KCC2 + bumetanide/ouabain, thallium flux FluoZin2; stronger effect = higher value;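 active = thallium entry rate above the same plate's blocked-transporter control wells by more than 3 SD; inconclusive = the two repeat wells disagree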;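 also: raw slope of fluorescence over initial fluorescence between 10 and 20 s after thallium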
KCC2 secondary2: confirmation of human KCC2 transport modulators. shares compounds with KCC2 mod. HEK293-KCC2, thallium flux FluoZin2 fluorescence; actives lie on both sides; F/F0 rise rate, 10–20 s post-thallium. normalized thallium flux at 10 µM. hit rate 23% among 3,700;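 active = thallium flux slope more than 3 SD above or below the plate's solvent-only control mean, mostly below; inconclusive = the two repeat wells disagreed; inactive = no significant shift from solvent-only controls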;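 also: raw slope with 0.1% DMSO as baseline and bumetanide as block control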
HEK counter1: counter-screen for KCC2 modulators: effect in parental HEK293 cells | shares compounds with KCC2 mod | thallium flux FluoZin2, ouabain; baseline-ratio fluorescence slope, 10–20 s after thallium | thallium flux rate (normalised fluorescence) at 10 µM | hit rate 46% among 3,700 | AID 1716;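 active = thallium flux rate significantly above the same plate's solvent-only control wells, beyond their mean plus 3 SD; inconclusive = the two replicate wells gave conflicting results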
KCC2 ouabain: confirmation of human KCC2 modulators with ouabain; shares compounds with KCC2 mod; HEK293-KCC2, thallium flux FluoZin2 fluorescence; bidirectional: low = inhibitor, high = activator; raw Tl+ flux slope (below DMSO = inhibition, above = activation) at 10 µM; hit rate 48% among 3,700; AID 1717;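 active = thallium flux slope beyond 3 SD from same-plate DMSO control mean in most replicates, usually higher, sometimes lower; inconclusive = repeat tests gave conflicting results; inactive = no significant difference from controls in most replicates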;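 also: slope of initial-normalized fluorescence between seconds 10 and 20 after thallium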
HEK293 Tl flux2: counter-screen for KCC2 modulators: effect in parental HEK293 cells; thallium flux slope at 10 µM; thallium flux FluoZin-2 fluorescence slope; hit rate 33% among 3,700; shares compounds with KCC2 mod;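 active = thallium flux slope above the same plate's solvent-control mean plus 3 SD in both duplicate wells; inconclusive = duplicate wells that disagreed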;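 also: run without ouabain in cells lacking the KCC2 cotransporter; slope of fluorescence scaled to its starting value between 10 and 20 s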
The depositor's hits bear a star; ? = inconclusive; . = no result shown.

SMILES	PMI act satM6P	ABCB1 block	ROMK mod	ABCG2 block	PMI act	KCC2 mod	KCC2 secondary	KCC2 bumet counter	KCC2 secondary2	HEK counter1	KCC2 ouabain	HEK293 Tl flux2
O=C1CC(c2ccccc2)n2nc(N3C(=O)c4ccccc4C3=O)nc2N1 (centres undefined)	1	1	1.3	4	1	.	.	.	.	.	.	.
O=C(Cc1coc(-c2ccc(F)cc2)n1)Nc1ccccc1	1	0	.	0	0.9	-3.8*	0.01	0.0057	?	0.0068	0.035*	0.0098
O=c1c2ccccc2[nH]c(=S)n1CCN1CCCC1	1	1	-0.58	4	1.1	0.61	.	.	.	.	.	.
COC(=O)c1ccc(Cn2cc(Cl)cn2)o1	.	.	.	.	.	0.11	.	.	.	.	.	.
CCOP(=O)(c1ccc(N(C)C)cc1)C(O)c1ccc(Cl)cc1 (centres undefined)	0.9	0	.	1	0.9	-5*	0.0081	0.0055	0.035	0.0041	0.02	0.012
Cc1cc(C(=O)N=Nc2c(O)n(C(C)C)c3ccccc23)n[nH]1	0.7	1	.	5	0.8	0.48	.	.	.	.	.	.
COc1ccccc1/C=C(\NC(=O)c1ccc(OC)c(OC)c1)C(=O)Nc1cc([N+](=O)[O-])ccc1C	1	1	0.011	2	1	5.2*	0.015	0.0045	0.028	0.0068	0.017	0.0095
Cc1cccc(NC(=O)CSc2nc(N)c(NC(=O)c3cccs3)c(=O)[nH]2)c1C	1	3	0.016	8	1	-0.45	.	.	.	.	.	.
CC(C)CNC(=O)c1ccc(COc2ccc(Cl)cc2Cl)o1	1.1	0	.	2	1.1	-4*	0.0054	0.0049	0.023*	0.0062	0.013*	0.0091
CCc1ccc(Nc2nnc(SCC(=O)NCCN3C(=O)CSC3=O)s2)cc1	1	0	0.00046	5	1.1	-3.7*	0.007	0.0053	0.03	0.0067	?	0.0094
Cc1ccccc1-n1c(-c2ccc3ccccc3n2)n[nH]c1=S	.	.	.	.	.	11*	0.011	0.023*	0.035	?	?	0.013
Cc1cc(C)c(NC(=O)/C(=C/c2ccccc2)c2ccccc2)c(C)c1	0.9	3	-0.28	11	0.9	-3.5	.	.	.	.	.	.
S=c1[nH]nc(-c2ccco2)n1Cc1ccccc1	1	0	0.43	-3	1	-0.7	.	.	.	.	.	.
Cc1cc(Cl)cc(Cl)c1OCCOc1cccc2cccnc12	0.9	2	0.11	10	0.9	-7*	0.0057	0.0045	0.029	0.0081	0.018	0.011
CCOc1cc(Br)c(Br)c(C=Nc2ccc(NC(C)=O)cc2)c1O	0.6	-1	0.79	-7	0.8	-0.63	.	.	.	.	.	.
Cc1ccc(C2=NC3(CCCCC3)NC2=S)cc1	1	1	1	9	0.9	2.4	.	.	.	.	.	.
COc1ccc(C(=O)/C=C/C(=O)N(Cc2ccccc2)C(C(=O)NC2CCCCC2)c2ccncc2)c(O)c1 (centres undefined)	1	11	-2.4	3	1	-0.57	.	.	.	.	.	.
CC(C)c1cc(-c2n[nH]c(=S)n2Cc2ccccc2)cs1	0.9	0	.	0	0.8	.	.	.	.	.	.	.
CCCCC(NC(C)=O)c1nc2ccccc2n1CCCC (centres undefined)	1	0	.	1	1	6*	0.0056	0.0041	0.029	?	0.019	0.0098
C(=N\NC1=Nc2cccc3cccc1c23)/c1cccnc1	0.7	-1	-0.39	-1	1	-3.8*	0.0065	?	0.029	0.0071	0.016*	0.01
CCOc1ccccc1NC(=S)N(CCCN1CCOCC1)Cc1cn(C)c2ccccc12	0.9	1	-1.8	0	0.8	-4.7*	0.0073	0.0047	0.029	?	0.019	0.011
O=C(CCCN1C(=O)c2ccccc2C1=O)NCCN1C(=O)S/C(=C\c2cccs2)C1=O	1.1	1	1.2	19	1.1	0.047	.	.	.	.	.	.
CN1CCN(S(=O)(=O)c2ccc(-c3ccc(Cl)cc3)cc2)CC1	0.9	1	.	3	0.9	.	0.0066	0.0059	0.032	0.0071	0.017*	0.0096
O=S(=O)(NCc1ccccc1)c1cccc(S(=O)(=O)N2CCOCC2)c1	1	0	-0.18	0	1	.	.	.	.	.	.	.
Clc1cc2c(nn1)Nc1ccccc1S2	.	.	.	.	.	-0.0095	.	.	.	.	.	.
SMILES	PMI act satM6P	ABCB1 block	ROMK mod	ABCG2 block	PMI act	KCC2 mod	KCC2 secondary	KCC2 bumet counter	KCC2 secondary2	HEK counter1	KCC2 ouabain	HEK293 Tl flux2
Cc1nc(SCC(=O)NC(C)(C#N)C2CC2)c2c(-c3cccs3)csc2n1 (centres undefined)	0.9	2	-1.3	4	1	5.1*	0.011	0.026*	0.03	0.013*	0.033*	0.011*
COc1ccc(-n2c(C)nc3cc(C(=O)NCCN4CCOCC4)ccc32)cc1	1	0	0.06	2	1	-6.3*	0.0059	0.0048	0.031	0.0074	0.02	0.01
Cc1ccc(OCC(=O)NC(=S)Nc2ccc(Br)cn2)cc1	.	.	.	.	.	31*	0.013*	0.032*	0.032	0.058*	0.037*	0.022*
O=S(=O)(O)c1ccc(N=Nc2ccccc2)cc1	.	.	.	.	.	-0.05	.	.	.	.	.	.
O=C(O)c1ccc(N/N=C/c2cc3cc4c(cc3nc2Cl)OCCO4)cc1	.	.	-0.41	.	.	-2.2	.	.	.	.	.	.
Brc1ccccc1Cn1c(-c2cscn2)nc2ccccc21	1	1	.	6	1	-0.24	.	.	.	.	.	.
CC(=O)C1=C(C)Nc2ncnn2C1c1cccc(OCc2ccccc2)c1 (centres undefined)	0.9	1	.	3	0.9	-3.4*	0.0079	0.006	0.032	0.0067	0.018*	0.01
O=S1(=O)N=C(N(Cc2cccs2)c2ccc(O)cc2)c2ccccc21	0.8	0	-0.12	13	0.9	0.13	.	.	.	.	.	.
CCCC(=O)Nc1nc(-c2ccc3c(c2)CCN3S(C)(=O)=O)cs1	1	1	.	4	1	6.2*	0.011	0.0071	0.029	?	0.021	0.01

Assay outcomes from PubChem BioAssay.
